Rows were chosen to be rich in hits. Some 1.2% of all compounds tested hit in one or more screens of this group.
Tn6 DDE FP: inhibitors of Tn6 peptide binding to fibrin DD(E), primary screen, biochemical, fluorescence polarization, human fibrin, Tn6 probe. inhibition, % at 8.3 µM. Fibrinogen beta chain (Homo sapiens), P02675. AID 720509, 2013. hit rate 0.21% among 370,000. Fibrin DD(E) TRITC-Tn6 fluorescence polarization displacement;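 active = inhibition above a per-campaign cutoff: mean of compounds within control limits plus 3 SD, cut at about 15% in these data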;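 note: 0% = median of all compound wells on the plate and 100% = blocking peptide control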
Target sequence (P02675 whole entry, looked up): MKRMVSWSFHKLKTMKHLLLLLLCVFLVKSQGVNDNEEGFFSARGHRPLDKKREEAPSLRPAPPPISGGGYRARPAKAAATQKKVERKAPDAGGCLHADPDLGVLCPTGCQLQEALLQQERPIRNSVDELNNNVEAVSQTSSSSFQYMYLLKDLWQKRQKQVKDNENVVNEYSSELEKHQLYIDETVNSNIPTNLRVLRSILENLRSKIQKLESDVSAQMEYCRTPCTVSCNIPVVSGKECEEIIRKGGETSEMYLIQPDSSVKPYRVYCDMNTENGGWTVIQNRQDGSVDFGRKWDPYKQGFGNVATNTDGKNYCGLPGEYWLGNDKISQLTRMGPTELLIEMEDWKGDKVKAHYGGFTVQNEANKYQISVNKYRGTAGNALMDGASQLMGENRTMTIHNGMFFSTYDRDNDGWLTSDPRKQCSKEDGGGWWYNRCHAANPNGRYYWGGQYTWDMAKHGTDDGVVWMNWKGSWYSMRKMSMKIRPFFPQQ
Tn7 DDE FP: inhibitors of Tn7 peptide binding to fibrin DD(E), primary screen, biochemical, fluorescence polarization, human fibrin, Tn7 probe. Fibrinogen beta chain (Homo sapiens), P02675. FP displacement of FITC-Tn7 peptide from fibrin DD(E); 0% = median of compound wells per plate. inhibition, % at 8.3 µM. hit rate 0.13% among 370,000. AID 720508, 2013;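 active = inhibition above the mean of compounds falling within the control limits plus 3 SD of them, cut at about 14% in these data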;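 note: 0% = plate median of compound wells and 100% = 10 µM Aha-Tn7 peptide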
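Test system: human clot-derived fibrin DD(E) complex / Quantity: 2 µM final DD(E) protein / Incubation: 10 min plus 3 h, room temperature / Measured by: fluorescence polarization / Benchmarks: high control of 10 µM Aha-Tn7 peptide / Replicates: singlicate testing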
CRFR2-BP ag: agonists of CRF-BP/CRF-R2 complex, primary screen, cell-based, HEK293, calcium dye fluorescence, uHTS; calcium dye fluorescence (FLIPR); percent of saturating CRF peptide response; activation, % at 13.2 µM; CRF-binding protein / CRF receptor 2 complex (human); hit rate 0.46% among 350,000;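 active = activation of at least 50%, plus an integration ratio under a set limit after plate pattern correction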;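 note: plate controls were neutral control wells without compound for no effect and CRF at EC100 for full effect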
CRFBP-R2 block: antagonists of CRF-BP/CRF-R2 complex, primary screen, cell-based, HEK293, calcium dye fluorescence, uHTS; CRF-induced calcium fluorescence; inhibition, % at 11.8 µM; hit rate 0.59% among 350,000;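 active = inhibition of the ligand-induced calcium signal above about 50% at the single tested concentration, limit read from the data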
The depositor's hits bear a star.

`COC(=O)C1=NN(C(=O)c2cccc(Br)c2)C(O)(c2ccc(Cl)cc2)C1` (stereo not drawn) gave Tn6 DDE FP -5, Tn7 DDE FP -7, CRFR2-BP ag 99* and CRFBP-R2 block -30.
`CCOc1ccc(-n2c(SCC(=O)Nc3ccc(S(=O)(=O)Nc4nccs4)cc3)nnc2-c2ccco2)cc1` gave Tn6 DDE FP -9 and Tn7 DDE FP -4.
COc1cccc(/C=C2\C(=O)C(=O)c3ccccc32)c1 was read as Tn6 DDE FP -12, Tn7 DDE FP 0, CRFR2-BP ag -3 and CRFBP-R2 block 76*.
O=C(O)c1cc(C(=O)O)c(-c2ccccc2)c(C(=O)O)c1 was read as Tn6 DDE FP 4, Tn7 DDE FP 8, CRFR2-BP ag -3 and CRFBP-R2 block 16.
For COc1ccccc1N1C(=O)C2C(C(=O)c3ccccc3)=NN(c3ccccc3)C2C1=O (stereo not drawn) the results were Tn6 DDE FP 6, Tn7 DDE FP -5, CRFR2-BP ag 38 and CRFBP-R2 block -35.
For Cc1ccc(NS(=O)(=O)c2ccc(C(=O)N3CCC3)cc2)cc1 the results were Tn6 DDE FP -2, Tn7 DDE FP 8, CRFR2-BP ag 2 and CRFBP-R2 block -13.
Cc1cccc(C)c1NC(=O)Cc1cccs1 was read as Tn6 DDE FP -4, Tn7 DDE FP 2, CRFR2-BP ag 1 and CRFBP-R2 block 78*.
For CC(C)N1CCc2c(sc(NC(=O)Cc3ccccc3)c2C(N)=O)C1 the results were Tn6 DDE FP 0, Tn7 DDE FP 1, CRFR2-BP ag 3 and CRFBP-R2 block -49.
`COc1cccc(C(=O)Nc2cc(C(=O)NCc3ccc(C)cc3)ccc2N2CCC3(CC2)CC(c2cccc(Br)c2)=NO3)c1` gave Tn6 DDE FP 11, Tn7 DDE FP -2, CRFR2-BP ag 5 and CRFBP-R2 block 66*.
Screening CCOc1ccc(S(=O)(=O)N2CCN(C(=O)c3cccnc3)CC2)cc1 returned Tn6 DDE FP -5, Tn7 DDE FP -3, CRFR2-BP ag -1 and CRFBP-R2 block -1.
Screening COC(=O)C(CC(=O)c1cccc(OC)c1)c1ccc(F)cc1 (stereo not drawn) returned Tn6 DDE FP 7, Tn7 DDE FP -1, CRFR2-BP ag 0 and CRFBP-R2 block 55*.
Screening Cc1ccc(-c2nc3ncccn3c2NC(=O)Nc2ccc(F)cc2)cc1 returned Tn6 DDE FP 1 and Tn7 DDE FP 2.
Nc1ccc2c3c(cccc13)-c1ccccc1-2 was read as Tn6 DDE FP 2, Tn7 DDE FP 11, CRFR2-BP ag 197* and CRFBP-R2 block -216.
`CC(Oc1ccc(Br)cc1)C(=O)N1CCc2ccccc21` (stereo not drawn) gave Tn6 DDE FP -11, Tn7 DDE FP 2, CRFR2-BP ag 222* and CRFBP-R2 block -164.
`COc1cccc2c(=O)n(CC(=O)N3CCc4ccccc43)ccc12` gave Tn6 DDE FP -1, Tn7 DDE FP -5, CRFR2-BP ag 72* and CRFBP-R2 block -55.
`Cc1cc(/C=C(/C#N)C(=O)O)c(C)n1-c1cccc2ccccc12` gave Tn6 DDE FP -9, Tn7 DDE FP 3, CRFR2-BP ag -4 and CRFBP-R2 block 76*.
`CC(C)(C)OC(=O)N1CCCN(C(=O)Nc2cccc(Cl)c2)CC1` gave Tn6 DDE FP -7, Tn7 DDE FP -2, CRFR2-BP ag 1 and CRFBP-R2 block 113*.
Screening Cc1cccc(NC(=O)[C@H]2CC(=O)O[C@@H]2c2ccccc2)c1C returned Tn6 DDE FP 1 and Tn7 DDE FP -2.
For COc1ccc(Nc2cccccc2=O)cc1 the results were Tn6 DDE FP 1, Tn7 DDE FP 2, CRFR2-BP ag -1 and CRFBP-R2 block 3.
For COC(=O)C1=C(C)N(Cc2ccc(Br)cc2)C(=S)NC1c1cccc(F)c1 (stereo not drawn) the results were Tn6 DDE FP -3 and Tn7 DDE FP -5.
Nc1ccc(/C=C/C(=O)c2ccco2)cc1 was read as Tn6 DDE FP -1, Tn7 DDE FP -4, CRFR2-BP ag 81* and CRFBP-R2 block -72.
For CNc1ccccc1/C(O)=C(\C#N)C(=O)NCc1cccc2ccccc12 the results were Tn6 DDE FP -1 and Tn7 DDE FP -3.

Source: PubChem BioAssay
